# ChEMBL document CHEMBL1137679, “Synthesis and antibacterial activity of some new 2,3-dimethoxy-3-hydroxy-2-(1-phenyl-3-aryl-4-pyrazolyl)chromanones” (2009)
# Activity calls are given as the source filed them. The calls are words filed in the database; no cut-off is given here.
# Experiments:
# Type in all cases: functional
# [1] = test system: Salmonella enterica subsp. enterica serovar Typhi str. CT18; test: Antimicrobial activity against Salmonella typhi MTCC 733 after 24 hrs by agar dilution assay; details: MTCC 733, 24 h
# Pseudomonas aeruginosa [2] = test: Antimicrobial activity against Pseudomonas aeruginosa MTCC 3541 after 24 hrs by agar dilution assay; details: MTCC 3541, 24 h
# Outline: (§1)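 Agar dilution MIC following NCCLS. Cultures streaked on soyabean casein digest agar overnight at 37 °C, suspended to 0.5 McFarland, then diluted 10-fold (1.2 × 10⁷ CFU/ml). DMSO stocks diluted and added to molten Mueller-Hinton agar, final concentrations 64 down to 0.12 by twofold steps. Plates surface-inoculated, incubated 35 °C for 24 h. MIC is lowest concentration with no visible growth.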
# [3] = test system: Staphylococcus epidermidis; test: Antimicrobial activity against Staphylococcus epidermidis MTCC 2639 after 24 hrs by agar dilution assay; details: MTCC 2639, 24 h; outline: as §1
# Bacillus pumilus [4] = test: Antimicrobial activity against Bacillus pumilus MTCC 1456 after 24 hrs by agar dilution assay; details: MTCC 1456, 24 h; outline: as §1
# Staphylococcus aureus [5] = test: Antimicrobial activity against Staphylococcus aureus MTCC 3160 at 1 mg/ml after 24 hrs by agar diffusion assay; details: MTCC 3160, 24 h, read-out: DIZ
# Outline: (§2)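 Agar well diffusion. 24-h cultures adjusted to 0.5 McFarland (1.5 × 10⁸ CFU/ml), mixed into molten cooled Mueller-Hinton agar (pH 7.4) and poured. 6 mm wells punched, each loaded with 50 µl of 1 mg/ml DMSO solution. DMSO as negative control, antibiotics as positive controls. Plates incubated 35 °C for 24 h. Mean of three replicates.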
# [6] = test system: Staphylococcus epidermidis; test: Antimicrobial activity against Staphylococcus epidermidis MTCC 2639 at 1 mg/ml after 24 hrs by agar diffusion assay; details: for zone of inhibition at 1000 µg/mL: MTCC 2639, 24 h, read-out: DIZ; outline: as §2
# Bacillus pumilus [7] = test: Antimicrobial activity against Bacillus pumilus MTCC 1456 at 1 mg/ml after 24 hrs by agar diffusion assay; details: for zone of inhibition at 1000 µg/mL: MTCC 1456, 24 h, read-out: DIZ; outline: as §2
# [8] = test system: Salmonella enterica subsp. enterica serovar Typhi str. CT18; test: Antimicrobial activity against Salmonella typhi MTCC 733 at 1 mg/ml after 24 hrs by agar diffusion assay; details: for zone of inhibition at 1000 µg/mL: MTCC 733, 24 h, read-out: DIZ
# Outline: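 Well diffusion in MHA (pH 7.4) seeded with 24-h culture adjusted to 0.5 McFarland (1.5 × 10⁸ CFU/ml). Wells of 6 mm received 50 µl of 1 mg/ml DMSO solution; DMSO served as negative control. Incubated 35 °C, 24 h. Mean of three replicates.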
# Pseudomonas aeruginosa [9] = test: Antimicrobial activity against Pseudomonas aeruginosa MTCC 3541 at 1 mg/ml after 24 hrs by agar diffusion assay; details: for zone of inhibition at 1000 µg/mL: MTCC 3541, 24 h, read-out: DIZ; outline: as §2
# Staphylococcus aureus [10] = test: Antimicrobial activity against Staphylococcus aureus MTCC 3160 after 24 hrs by agar dilution assay; details: MTCC 3160, 24 h; outline: as §1
smiles,measurement,setting,value
CC(=O)NC[C@H]1CN(c2ccc(N3CCOCC3)c(F)c2)C(=O)O1 [LINEZOLID],MIC,[1],8 µg/mL
same,MIC,Pseudomonas aeruginosa [2],< 16 µg/mL
same,MIC,[3],< 16 µg/mL
same,MIC,Bacillus pumilus [4],4 µg/mL
COC1(O)C(=O)c2ccccc2OC1(OC)c1cn(-c2ccccc2)nc1-c1ccccc1 (centres undefined),MIC,[1],> 64 µg/mL
same,MIC,Pseudomonas aeruginosa [2],> 64 µg/mL
same,zone of inhibition at 1000 µg/mL,Staphylococcus aureus [5],18.1 mm
same,diameter of the inhibition zone (DIZ),[6],inactive
same,diameter of the inhibition zone (DIZ),Bacillus pumilus [7],inactive
same,diameter of the inhibition zone (DIZ),[8],inactive
same,diameter of the inhibition zone (DIZ),Pseudomonas aeruginosa [9],inactive
same,MIC,Staphylococcus aureus [10],16 µg/mL
same,MIC,[3],> 64 µg/mL
same,MIC,Bacillus pumilus [4],> 64 µg/mL
COC1(O)C(=O)c2ccccc2OC1(OC)c1cn(-c2ccccc2)nc1-c1ccc(C)cc1 (centres undefined),MIC,[1],> 64 µg/mL
same,MIC,Pseudomonas aeruginosa [2],> 64 µg/mL
same,zone of inhibition at 1000 µg/mL,Staphylococcus aureus [5],16.1 mm
same,zone of inhibition at 1000 µg/mL,[6],12.6 mm
same,diameter of the inhibition zone (DIZ),Bacillus pumilus [7],inactive
same,diameter of the inhibition zone (DIZ),[8],inactive
same,diameter of the inhibition zone (DIZ),Pseudomonas aeruginosa [9],inactive
same,MIC,Staphylococcus aureus [10],32 µg/mL
same,MIC,[3],64 µg/mL
same,MIC,Bacillus pumilus [4],> 64 µg/mL
COC1(O)C(=O)c2ccccc2OC1(OC)c1cn(-c2ccccc2)nc1-c1ccc(Br)cc1 (centres undefined),MIC,[1],> 64 µg/mL
same,MIC,Pseudomonas aeruginosa [2],> 64 µg/mL
same,zone of inhibition at 1000 µg/mL,Staphylococcus aureus [5],10.3 mm
same,diameter of the inhibition zone (DIZ),[6],inactive
same,diameter of the inhibition zone (DIZ),Bacillus pumilus [7],inactive
same,diameter of the inhibition zone (DIZ),[8],inactive
same,diameter of the inhibition zone (DIZ),Pseudomonas aeruginosa [9],inactive
same,MIC,Staphylococcus aureus [10],64 µg/mL
same,MIC,[3],> 64 µg/mL
same,MIC,Bacillus pumilus [4],> 64 µg/mL
COC1(O)C(=O)c2ccccc2OC1(OC)c1cn(-c2ccccc2)nc1-c1ccc([N+](=O)[O-])cc1 (centres undefined),MIC,[1],8 µg/mL
same,MIC,Pseudomonas aeruginosa [2],16 µg/mL
same,zone of inhibition at 1000 µg/mL,Staphylococcus aureus [5],26 mm
same,zone of inhibition at 1000 µg/mL,[6],18.5 mm
same,zone of inhibition at 1000 µg/mL,Bacillus pumilus [7],15.8 mm
same,zone of inhibition at 1000 µg/mL,[8],20.6 mm
same,zone of inhibition at 1000 µg/mL,Pseudomonas aeruginosa [9],16.6 mm
same,MIC,Staphylococcus aureus [10],2 µg/mL
same,MIC,[3],8 µg/mL
same,MIC,Bacillus pumilus [4],32 µg/mL
CO/N=C(\C(=O)N[C@@H]1C(=O)N2C(C(=O)OC(C)OC(C)=O)=C(COC(N)=O)CS[C@H]12)c1ccco1 (some centres undefined) [CEFUROXIME AXETIL],MIC,[1],8 µg/mL
same,MIC,Pseudomonas aeruginosa [2],> 16 µg/mL
same,MIC,Staphylococcus aureus [10],8 µg/mL
same,MIC,[3],8 µg/mL
same,MIC,Bacillus pumilus [4],> 16 µg/mL
COC1(O)C(=O)c2ccccc2OC1(OC)c1cn(-c2ccccc2)nc1-c1ccc(Cl)cc1 (centres undefined),MIC,[1],> 64 µg/mL
same,MIC,Pseudomonas aeruginosa [2],32 µg/mL
same,zone of inhibition at 1000 µg/mL,Staphylococcus aureus [5],20.4 mm
same,zone of inhibition at 1000 µg/mL,[6],16.7 mm
same,diameter of the inhibition zone (DIZ),Bacillus pumilus [7],inactive
same,diameter of the inhibition zone (DIZ),[8],inactive
same,zone of inhibition at 1000 µg/mL,Pseudomonas aeruginosa [9],14.7 mm
same,MIC,Staphylococcus aureus [10],8 µg/mL
same,MIC,[3],16 µg/mL
same,MIC,Bacillus pumilus [4],> 64 µg/mL
COC1(O)C(=O)c2ccccc2OC1(OC)c1cn(-c2ccccc2)nc1-c1ccc(F)cc1 (centres undefined),MIC,[1],8 µg/mL
same,MIC,Pseudomonas aeruginosa [2],8 µg/mL
same,zone of inhibition at 1000 µg/mL,Staphylococcus aureus [5],23 mm
same,zone of inhibition at 1000 µg/mL,[6],12.1 mm
same,zone of inhibition at 1000 µg/mL,Bacillus pumilus [7],10.1 mm
same,zone of inhibition at 1000 µg/mL,[8],18.2 mm
same,zone of inhibition at 1000 µg/mL,Pseudomonas aeruginosa [9],22.2 mm
same,MIC,Staphylococcus aureus [10],4 µg/mL
same,MIC,[3],64 µg/mL
same,MIC,Bacillus pumilus [4],64 µg/mL
COc1ccc(-c2nn(-c3ccccc3)cc2C2(OC)Oc3ccccc3C(=O)C2(O)OC)cc1 (centres undefined),MIC,[1],> 64 µg/mL
same,MIC,Pseudomonas aeruginosa [2],> 64 µg/mL
same,zone of inhibition at 1000 µg/mL,Staphylococcus aureus [5],18 mm
same,diameter of the inhibition zone (DIZ),[6],inactive
same,diameter of the inhibition zone (DIZ),Bacillus pumilus [7],inactive
same,diameter of the inhibition zone (DIZ),[8],inactive
same,diameter of the inhibition zone (DIZ),Pseudomonas aeruginosa [9],inactive
same,MIC,Staphylococcus aureus [10],16 µg/mL
same,MIC,[3],> 64 µg/mL
same,MIC,Bacillus pumilus [4],> 64 µg/mL
N[C@@H](C(=O)N[C@@H]1C(=O)N2C(C(=O)O)=C(Cl)CS[C@H]12)c1ccccc1 [CEFACLOR ANHYDROUS],MIC,[1],8 µg/mL
same,MIC,Pseudomonas aeruginosa [2],< 16 µg/mL
same,MIC,Staphylococcus aureus [10],2 µg/mL
same,MIC,[3],2 µg/mL
same,MIC,Bacillus pumilus [4],8 µg/mL
